The list is not random: actives were taken first. Their share in the collection is about 2.7%.
ASAP1 GAP inh: ASAP1 ArfGAP inhibition | Q9ULH1 | AID 624377 | actives 0.19% (n = 360,000) | ASAP1-stimulated ARF1 GTP hydrolysis, GDP FP detection | inhibition, % at 16.5 µM; in the data active means inhibition above about 25%
PAFAH1B2 inh: inhibitors of human PAFAH1B2. recombinant PAFAH1B2, FP-rhodamine activity probe, fluorescence polarization. AID 492953. actives 1.2% (n = 340,000). P68402. inhibition, % at 3.39 µM;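 active means inhibition above the mean of all tested compounds plus 3 SD, cut at about 24% in these data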
Target sequence (P68402 whole entry, looked up): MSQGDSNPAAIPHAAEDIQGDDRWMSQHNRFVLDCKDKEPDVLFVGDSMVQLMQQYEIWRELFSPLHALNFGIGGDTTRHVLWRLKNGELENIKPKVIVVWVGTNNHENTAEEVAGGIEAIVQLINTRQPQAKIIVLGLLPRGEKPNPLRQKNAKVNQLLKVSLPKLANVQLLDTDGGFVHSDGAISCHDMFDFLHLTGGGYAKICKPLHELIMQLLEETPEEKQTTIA
PAFAH2 inh: PAFAH2 (human) inhibition; Q99487; recombinant PAFAH2, FP-rhodamine activity probe, fluorescence polarization; inhibition, % at 3.39 µM; actives 0.99% (n = 340,000);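 active means inhibition above the mean over all tested compounds plus 3 SD, cut at about 30% in these data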;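 further: inhibitors block probe labeling of enzyme so polarization drops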
ARFGAP1 inh: inhibitors of rat ARFGAP1 | Arfgap1-stimulated ARF1 GTP hydrolysis, GDP FP detection | inhibition, % at 16.5 µM | actives 0.26% (n = 360,000) | AID 651572;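 active means inhibition above a per-plate limit, mean inhibition of low control wells plus 3 SD, cut at about 25% in these data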
Target sequence (Q62848 1-136 limits assumed): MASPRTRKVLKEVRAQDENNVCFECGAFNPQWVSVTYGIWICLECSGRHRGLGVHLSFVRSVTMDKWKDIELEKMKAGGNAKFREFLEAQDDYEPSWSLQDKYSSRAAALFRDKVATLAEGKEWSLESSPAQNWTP
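Assay system: purified rat His6-Arfgap1 residues 1-136 (GAP domain); Reagent: human Δ17 ARF1 bound to GTP; Dosing: 16.5 µM single point, 1.26% DMSO; Times: GTP hydrolysis reaction 2 h at 25 °C; Signal: FP, GDP Alexa 633 tracer displaced from anti-GDP antibody, 620/688 nm; Measure: % inhibition from polarization.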
pPAFAH inh: inhibitors of human plasma PAF acetylhydrolase (pPAFAH) | recombinant pPAFAH, FP-rhodamine probe fluorescence polarization | inhibition, % at 3.39 µM | Q13093 | actives 1.5% (n = 330,000);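 active means inhibition above the mean inhibition across the screen plus 3 SD, cut at about 25% in these data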;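 further: inhibitors block binding of the rhodamine activity-based probe so polarization drops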
PAFAH1B3 inh: blocks human PAF acetylhydrolase 1B catalytic subunit 3; recombinant PAFAH1B3, FP-rhodamine probe, fluorescence polarization; inhibition, % at 3.39 µM; actives 0.28% (n = 340,000); AID 492972;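 active means inhibition above the screen-wide average of all tested compounds plus 3 SD, cut at about 25% in these data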
Target sequence (Q15102 whole entry, looked up): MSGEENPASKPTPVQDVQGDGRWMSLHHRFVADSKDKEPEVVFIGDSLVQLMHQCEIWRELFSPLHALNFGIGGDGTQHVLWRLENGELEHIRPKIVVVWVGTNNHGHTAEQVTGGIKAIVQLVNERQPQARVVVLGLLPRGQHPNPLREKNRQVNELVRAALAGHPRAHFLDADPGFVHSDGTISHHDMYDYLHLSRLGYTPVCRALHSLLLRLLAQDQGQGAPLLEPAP
PAFAH2 FP conf: confirmation of human PAFAH2 inhibitors | shares compounds with PAFAH2 inh | recombinant PAFAH2, FP-rhodamine activity probe, fluorescence polarization | inhibition, % at 3.39 µM | actives 65% (n = 2,300);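 active means mean inhibition over three repeats above a set limit taken from the earlier primary screen, cut at about 30% in these data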;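 further: inhibitor blocks binding of rhodamine activity probe so polarization falls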
Hits are given with their value; – = inactive; · = no result shown.

SMILES	ASAP1 GAP inh	PAFAH1B2 inh	PAFAH2 inh	ARFGAP1 inh	pPAFAH inh	PAFAH1B3 inh	PAFAH2 FP conf
CC(=O)c1ccc(NC(=O)c2ccc(NC(=O)CCS(=O)(=O)c3cccs3)cc2)cc1	–	–	72	–	–	–	58
COc1cc(/C=C/C(=O)OCC(=O)NCc2cccs2)ccc1OC(F)F	–	–	33	–	–	–	51
Fc1cccc(Cc2c(-c3ccco3)nc3ccc(Br)cn23)c1	–	·	·	–	·	·	·
O=C(COC(=O)c1ccc(Cl)c(S(=O)(=O)N2CCCC2)c1)NC1CCCC1	–	–	41	–	–	–	–
COc1cc(C(=O)OCC(=O)N2CCCCCC2)c([N+](=O)[O-])cc1OC	–	–	35	–	–	–	–
N#Cc1ccccc1COC(=O)c1ccc2c(c1)OCO2	–	–	–	–	–	–	·
COc1ccc(S(=O)(=O)N2CCN(C(=O)c3cc(-c4ccc(C)cc4)n[nH]3)CC2)cc1	–	–	–	–	–	–	·
O=S(=O)(c1ccc2c(c1)CCCN2)N1CCCC1	–	–	–	–	–	–	·
CCOc1ccccc1-n1nnnc1SCC(=O)N1CCCC1=O	–	–	65.9	–	–	–	55.7
COc1cc(C(=O)OCC(=O)NCCC2=CCCCC2)ccc1OCC(C)C	–	–	41.3	–	–	–	42.8
Nc1nccnc1C(=O)OCC(=O)C12CC3CC(CC(C3)C1)C2	–	–	–	–	–	–	·
Cc1cccc(C(=O)OCC(=O)NC23CC4CC(CC(C4)C2)C3)c1O	–	–	59	–	–	–	46
O=C(NNc1cc(Cl)ccc1Cl)c1cccs1	–	·	·	–	–	·	·
CC(C)(C)c1ccc(C(=O)OCC(=O)NCc2ccco2)cc1	–	–	55	–	–	–	57
O=S(=O)(c1ccc(F)cc1)N1CCN(C(=S)NCc2ccccc2)CC1	–	–	–	–	–	–	·
Cc1cccc(NC(=O)C(C)OC(=O)c2ccccc2NS(=O)(=O)c2cc(C)c(C)c([N+](=O)[O-])c2)c1 (stereo not drawn)	–	–	–	–	–	–	·
CCOC(=O)Cc1csc(SCC(=O)Nc2nccs2)n1	–	–	–	–	–	–	·
COc1cnc(-c2ccccc2)nc1OC	–	–	–	–	–	–	·
CCOc1ccc(C(=O)OCC(=O)Nc2ccc(SC(F)F)cc2)cc1OCC	–	–	80.1	–	–	–	77.1
CCOc1ccc(C(=O)NCC(=O)OCC(=O)NC2CCCC2)cc1	–	–	36.3	–	–	–	–
COc1ccc(C(=O)O/N=C(/c2ccccc2)c2ccncc2)cc1	–	–	78	–	–	–	71
COc1ccc(C(=O)OCC(=O)NC2CC2)cc1S(=O)(=O)N(C)Cc1ccccc1	–	–	54	–	–	–	49
CCN(CC)c1ccc(C(=O)OCC(=O)N2CCCC2)cc1	·	–	36	·	–	–	–
CC1C=CCC2C(=O)N(c3ccccc3OC(=O)c3cccs3)C(=O)C12 (stereo not drawn)	–	–	–	–	–	–	·
Cc1cccc(C)c1-n1c(C)cc(/C=N/NC(=O)CSc2ncccn2)c1C	–	–	38	–	–	–	–
SMILES	ASAP1 GAP inh	PAFAH1B2 inh	PAFAH2 inh	ARFGAP1 inh	pPAFAH inh	PAFAH1B3 inh	PAFAH2 FP conf
O=S(=O)(c1ccc2ccccc2c1)N1CCN(C(=S)Nc2ccccc2F)CC1	–	–	–	–	–	–	·
CC(=O)N1CCN(c2ccc(NCc3cccs3)cc2)CC1	–	–	–	–	–	–	·
COc1ccc2oc(C(=O)OCC(=O)Nc3ccccc3)c(C)c2c1	–	–	61	–	–	–	52
O=C1CCC/C=C/C[C@H](CC(=O)N(CCO)Cc2ccccc2)C(=O)N[C@@H](Cc2ccccc2)CO1	–	–	45	–	–	–	–
O=C1NC2(NN1c1ccccc1)C1CC3CC(C1)CC2C3 (stereo not drawn)	–	–	–	–	–	–	·
CCCCOc1ccc(/C=N/NC(=O)c2nnn(-c3nonc3N)c2C)cc1	–	–	–	–	–	–	·
Cc1c(NS(=O)(=O)c2cccc(C(=O)NCc3ccccc3Cl)c2)c(=O)n(-c2ccccc2)n1C	–	–	–	–	·	–	·
Cc1cccc(CN2[C@H](COC(=O)Nc3ccccc3)C=CS2(=O)=O)c1	–	·	·	–	·	·	·
COc1ccc(Cl)cc1NC(=O)CN(C)C(=O)c1ccc(N2CCCCCC2)c([N+](=O)[O-])c1	–	–	–	–	–	–	·
O=C1NCCCC1C(=O)Nc1ccccc1C(F)(F)F (stereo not drawn)	–	–	–	–	–	–	·
COc1ccc(C(=O)OCC2CC(c3ccccc3)=NO2)cc1OC (stereo not drawn)	–	–	68	–	–	–	60
O=c1cc(-c2ccco2)nc(SCc2cccc(Cl)c2)[nH]1	–	–	32	–	–	–	–
O=C(COC(=O)C1CC1)Nc1ccc(Cl)cn1	–	–	31.3	–	–	–	–
CC(C)(C)OC(=O)N1CCC(CC2CC(c3cccc(Br)c3)=NO2)(C(=O)NCC2CCCCC2)CC1 (stereo not drawn)	–	–	–	–	–	–	·
CC(C)N(C)c1ncnc2c1ncn2[C@H]1CN(Cc2cccs2)C[C@@H](CO)O1	–	·	·	–	·	·	·
O=S(=O)(NCCc1ccncc1)c1ccc(Br)cc1	–	–	–	–	–	–	·
Cc1ccc(C(=O)NCC(=O)OCC(=O)NC2CCCC(C)C2C)s1 (stereo not drawn)	–	–	47.9	–	–	–	31.4
O=C(CC1NC2CCCCC2NC1=O)Nc1cccc(C(F)(F)F)c1 (stereo not drawn)	–	–	36	–	–	–	–
CCOc1ccc(C(=O)OCc2nnc(-c3cccs3)o2)cc1OC	–	–	84.6	–	–	–	79.3
CSc1ccc(/C=C/C(=O)OCC(=O)NC2CCCC2)cc1	–	·	·	–	·	·	·
CC(=O)Nc1cc(-c2ccc(CO)cc2)cn2c(-c3ccc(F)cc3)cnc12	–	·	·	–	·	·	·
COc1ccc(Cl)cc1C(=O)Nc1ccc(NC(C)=O)cc1	–	–	–	–	–	–	·
COc1ccccc1CNC(=O)c1ccccc1C(=O)NC(CC(C)C)C(=O)NCc1ccccc1OC (stereo not drawn)	–	–	–	–	–	–	·
CCOc1ccc2ccccc2c1/C=N/NC(=O)c1cc(C)[nH]n1	–	–	48.6	–	–	–	–
Cc1ccc(C(=O)OCC(=O)c2ccccc2)cc1	–	–	37	–	–	–	–
Cc1nc(-c2cccc(S(=O)(=O)N3CCOCC3)c2)cs1	–	–	–	–	–	–	·
COc1cc(OC)c(N(C)C(=O)c2cc3c(s2)-c2ccccc2S(=O)(=O)C3)cc1Cl	–	–	31	–	–	–	–

Screens deposited in PubChem by The Scripps Research Institute Molecular Screening Center.
